# Experimental data pooled from the literature.
# FLT3: Receptor-type tyrosine-protein kinase FLT3 (FLT3, Homo sapiens, UniProt P36888)
# FLT3 D835V: Receptor-type tyrosine-protein kinase FLT3 (FLT3, Homo sapiens, UniProt P36888, D835V)
# FLT3 D835Y: Receptor-type tyrosine-protein kinase FLT3 (FLT3, Homo sapiens, UniProt P36888, D835Y)
# FLT3 R834Q: Receptor-type tyrosine-protein kinase FLT3 (FLT3, Homo sapiens, UniProt P36888, R834Q)
# FLT3 K663Q: Receptor-type tyrosine-protein kinase FLT3 (FLT3, Homo sapiens, UniProt P36888, K663Q)
# FLT3 D835H: Receptor-type tyrosine-protein kinase FLT3 (FLT3, Homo sapiens, UniProt P36888, D835H)
# FLT3 F691L/ITD: Receptor-type tyrosine-protein kinase FLT3 (FLT3, Homo sapiens, UniProt P36888, F691L/ITD)
# FLT3 autoinhibited: Receptor-type tyrosine-protein kinase FLT3, autoinhibited (FLT3, Homo sapiens, UniProt P36888)
Structure (SMILES),target,read-out,technique,tested at,remaining binding [%]
CCS(=O)(=O)c1cc2cc(C[C@@](O)(CC(C)(C)c3ccc(F)cc3C(N)=O)C(F)(F)F)[nH]c2cn1,FLT3,cell-free assay,competition with immobilised ligand,1 µM,97
COc1cnc(Nc2cccc(S(N)(=O)=O)c2)nc1N1CCN(c2ccccc2)CC1,FLT3 D835V,binding,competition with immobilised ligand,1 µM,49
CN(c1nccc(-c2cnn3ncccc23)n1)C1CC1,FLT3 D835Y,binding,,1 µM,85
COc1ccc2cc(OCC3(C(=O)O)CN(C(=O)c4ccc(F)cc4)C3)ccc2c1,FLT3 R834Q,cell-free assay,competition with immobilised ligand,1 µM,100
C[C@@H]1CCN(c2nccc(-c3cnn4ncccc34)n2)C1,FLT3 D835Y,binding,,1 µM,100
Cc1c(C(=O)O)cc(-c2ccc(C3CCNCC3)cc2)c2ccc(-c3ccc(C(F)(F)F)cc3)cc12,FLT3,binding,competition with immobilised ligand,1 µM,100
CN(C)c1nccc(-c2cnc3ncccn23)n1,FLT3 D835V,binding,,1 µM,68
FC(F)(F)Oc1cccc(-c2cnc3ccc(-c4ccncc4)nn23)c1,FLT3,cell-free assay,competition with immobilised ligand,5 µM,3.6
CC1CCCN1c1nccc(-c2cnn3ncccc23)n1 (stereo not shown),FLT3 K663Q,binding,,1 µM,100
CO[C@@H](C)c1c(Nc2ccc([C@H](N(C)C(=O)C3CCS(=O)(=O)CC3)C(F)(F)F)cc2)cnc2cc(Cl)nn12,FLT3 D835Y,cell-free assay,competition with immobilised ligand,1 µM,59
O=C(c1ccc(Nc2nccc(-c3cc4ccccc4s3)n2)cc1)N1CCC(N2CCCC2)CC1,FLT3 R834Q,binding,competition with immobilised ligand,1 µM,30
F[C@@H]1CCN(c2nccc(-c3cnn4ncccc34)n2)C1,FLT3 R834Q,binding,,1 µM,100
O=C(c1ccc(Nc2ncc(Cl)c(-c3cc4ccccc4s3)n2)cc1)N1CCC(N2CCCC2)CC1,FLT3 D835H,binding,competition with immobilised ligand,1 µM,2.4
Cc1nc(N2CC[C@@H](O)C2)ncc1-c1cc(C(F)(F)F)cc2[nH]ncc12,FLT3 F691L/ITD,binding,competition with immobilised ligand,1 µM,69
O=C(Nc1c[nH]nc1C(=O)NC1CCNCC1)c1cc(F)cc(F)c1,FLT3,binding,competition with immobilised ligand,1 µM,100
COc1cnc(Nc2cccc(S(N)(=O)=O)c2)nc1N1CCN(c2ccccc2)C(=O)C1,FLT3 K663Q,binding,competition with immobilised ligand,1 µM,87
CN1CCN(c2ccc(Nc3nccc(-c4ccccc4)n3)cc2C(F)(F)F)CC1,FLT3 D835Y,binding,,10 µM,1.3
CN(C)c1ncnc(-c2ccc3nc(Nc4cc(CN5CCN(C(=O)CC(F)(F)F)CC5)ccn4)[nH]c3c2)c1Cl,FLT3 D835H,cell-free assay,competition with immobilised ligand,1 µM,42
O=C(NCC1CCOCC1)c1n[nH]cc1NC(=O)c1c(F)cccc1F,FLT3 R834Q,binding,competition with immobilised ligand,1 µM,77
Cc1cnc(Nc2ccc(C(=O)N3CCC(N4CCCC4)CC3)cc2)nc1-c1cc2ccccc2s1,"Receptor-type tyrosine-protein kinase FLT3 (FLT3, Homo sapiens, UniProt P36888, ITD)",binding,competition with immobilised ligand,1 µM,6.6
COc1ccnn2ncc(-c3ccnc(N(C)C)n3)c12,FLT3 D835V,binding,,1 µM,81
C[C@@H](c1ccc(-n2cnc3c(N)ncnc32)cc1)N1CCc2nn(C)c(Cc3ccccc3)c2C1=O,FLT3 D835Y,binding,competition with immobilised ligand,0.1 µM,100
O=C(c1ccc(Nc2ncc(Cl)c(-c3ccc(Cl)s3)n2)cc1)N1CCC(N2CCCC2)CC1,FLT3,binding,competition with immobilised ligand,1 µM,10
C[C@@H]1CN(c2cc(-c3nn(C)c4ccc(OC5(C)CC5)cc34)ncn2)C[C@H](C)O1,FLT3 autoinhibited,cell-free assay,competition with immobilised ligand,1 µM,77
O=C(NCCCN1CCOCC1)c1ccc(Nc2nccc(-c3cc4ccccc4s3)n2)cc1,"Receptor-type tyrosine-protein kinase FLT3 (FLT3, Homo sapiens, UniProt P36888, D835V/ITD)",binding,competition with immobilised ligand,1 µM,12
O=C(O)[C@H]1[C@H](Cn2nnc3ccccc3c2=O)CC[C@@H]1C(=O)c1ccc(OCCC2CCOCC2)cc1,FLT3 R834Q,cell-free assay,competition with immobilised ligand,1 µM,96
Cc1cnn2ncc(-c3ccnc(N(C)C)n3)c2c1,FLT3 D835H,binding,,1 µM,100
C=CC(=O)N1CCC(C(=O)NCC(=O)N2CCN(c3nc(-c4cnc(N)nc4C(F)F)nc(N4CCOCC4)n3)CC2)CC1,FLT3 autoinhibited,binding,competition with immobilised ligand,1 µM,99
Nc1ncc2c(n1)-c1c([nH]c3ccc(C#CC4CC4)cc13)CCCC2,FLT3 K663Q,binding,competition with immobilised ligand,1 µM,77
CNC(=O)[C@@H]1CC[C@@H](n2c(-c3ccc4cnccc4c3)nc3ccc(C(=O)NCc4cccc(C(N)=O)c4)cc32)C1,FLT3 D835V,binding,competition with immobilised ligand,1 µM,94
O=C(NC1CCC1)c1ccc2nc(-c3cccc(NS(=O)(=O)NCCN4CCCCC4)c3)cn2c1,FLT3 F691L/ITD,cell-free assay,competition with immobilised ligand,10 µM,80
CN1CCN(c2ccc(Nc3nccc(-c4cccc([N+](=O)[O-])c4)n3)cc2C(F)(F)F)CC1,FLT3 K663Q,binding,,10 µM,0.2
O=C(NCCCN1CCOCC1)c1ccc(Nc2ncc(Cl)c(-c3ccc(Cl)s3)n2)cc1,FLT3,binding,competition with immobilised ligand,1 µM,7.7
COc1ncc2cc3ccccc3nc2c1C#N,FLT3 D835H,cell-free assay,competition with immobilised ligand,5 µM,89
c1cncc(-c2cccc(Nc3nccc(NC4CCCCC4)n3)c2)c1,FLT3 D835Y,binding,competition with immobilised ligand,10 µM,1.4
CCN1CCN(Cc2ccc(C(=O)Nc3ccc(C)c(Oc4ccc5c(c4)CC(=O)N5)c3)cc2C(F)(F)F)CC1,FLT3 D835Y,binding,competition with immobilised ligand,1 µM,100
N[C@@H]1CCN(c2nccc(-c3cnn4ncccc34)n2)C1,FLT3 R834Q,binding,,1 µM,100
